In ChEMBL document CHEMBL1800069, “Structure-based design of a new series of D-glutamic acid based inhibitors of bacterial UDP-N-acetylmuramoyl-L-alanine:D-glutamate ligase (MurD)” (J Med Chem, 2011):
In brackets after ≈: the same amount, converted by molar mass. Activity calls are given as the source filed them. The calls are words filed in the database; no cut-off is given here.

Tests used:
[1] = Inhibition of Escherichia coli MurD ligase catalyzed addition of D-Glu to UDP-MurNAc-L-Ala after 15 mins by colorimetric analysis
In short: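 Malachite green colorimetric detection of orthophosphate released by E. coli MurD ligase, with 0.01% Triton X-100 present to avoid aggregate-based nonspecific inhibition. IC50 is taken as the inhibitor concentration that leaves 50% residual enzyme activity.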

Escherichia coli [2] = test: Inhibition of Escherichia coli MurD ligase catalyzed addition of D-Glu to UDP-MurNAc-L-Ala assessed as residual activity at 500 uM after 15 mins by colorimetric analysis
In short: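 E. coli MurD activity read by malachite green detection of released orthophosphate, with 0.01% Triton X-100 present. Residual activity (%) measured with 500 μM test compound. Values are the mean of two independent experiments, with standard deviations within ±10% of the mean.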

Staphylococcus aureus = test: Antibacterial activity against Staphylococcus aureus ATCC 29213 after 18 to 24 hrs by CLSI method; assay type: functional
Enterococcus faecalis = test: Antibacterial activity against Enterococcus faecalis ATCC 29212 after 18 to 24 hrs by CLSI method; assay type: functional
Escherichia coli [3] = test: Antibacterial activity against Escherichia coli ATCC 25922 after 18 to 24 hrs by CLSI method; assay type: functional, organism-based
Pseudomonas aeruginosa = test: Antibacterial activity against Pseudomonas aeruginosa ATCC 27853 after 18 to 24 hrs by CLSI method; assay type: functional, organism-based

For `O=C(O)CC[C@@H](NC(=O)c1cc(CNc2ccc(/C=C3\SC(=S)NC3=O)cc2)ccc1F)C(=O)O`, the IC50 [1] was 253 µM.

Work on `O=C(O)CC[C@@H](NC(=O)c1cccc(CNc2ccc(OCC(=O)O)cc2)c1)C(=O)O` yielded an Activity (Escherichia coli [2]) of 87%.

With `O=C(O)CC[C@@H](NC(=O)c1cccc(CN(C(=O)CC(=O)O)c2ccc(/C=C3\SC(=O)NC3=O)cc2)c1)C(=O)O` the IC50 [1] was 15 µM.

Molecule `O=C(O)CC[C@@H](NC(=O)c1cccc(CN(C(=O)C(=O)O)c2ccc(/C=C3\SC(=O)NC3=O)cc2)c1)C(=O)O` has an IC50 [1] of 40 µM.

With `O=C(O)CC[C@@H](NC(=O)c1cccc(CN(C(=O)C(=O)O)c2ccc(/C=C3\SC(=S)NC3=O)cc2)c1)C(=O)O` the IC50 [1] was 5 µM.

`O=C(O)CC[C@@H](NC(=O)c1cccc(CNc2ccc(/C=C3\NC(=O)NC3=O)cc2)c1)C(=O)O` gave an Activity (Escherichia coli [2]) of 99%.

With `O=C(O)CC[C@@H](NC(=O)c1ccc2ccn(Cc3ccc(OCC(=O)O)cc3)c2c1)C(=O)O` the Activity (Escherichia coli [2]) was 94%.

With `O=C(O)CC[C@@H](NC(=O)c1ccc(NCc2ccc(/C=C3\SC(=O)NC3=O)cc2)cc1)C(=O)O` the Activity (Escherichia coli [2]) was 88%.

For `O=C(O)CCC(=O)N(Cc1cccc(C(=O)N[C@H](CCC(=O)O)C(=O)O)c1)c1ccc(/C=C2\SC(=S)NC2=O)cc1`, the IC50 [1] was 7 µM, the MIC (Staphylococcus aureus) was 128 mg/L (≈ 213 µM) and the MIC (Enterococcus faecalis) was 128 mg/L (≈ 213 µM). For the same molecule, the Activity (Escherichia coli [3]) was “inactive” and the Activity (Pseudomonas aeruginosa) was “inactive”.

`O=C(O)CC[C@@H](NC(=O)c1cc(CNc2ccc(/C=C3\SC(=O)NC3=O)cc2)ccc1F)C(=O)O` showed an Activity (Escherichia coli [2]) of 71%.

In the case of `O=C(O)/C=C/c1ccc(NCc2cccc(C(=O)N[C@H](CCC(=O)O)C(=O)O)c2)cc1`, the Activity (Escherichia coli [2]) is reported as 96%.

`O=C(O)CCC(=O)N(Cc1cccc(C(=O)N[C@H](CCC(=O)O)C(=O)O)c1)c1ccc(/C=C2\SC(=O)NC2=O)cc1` showed an IC50 [1] of 105 µM.

In the case of `O=C(O)CC[C@@H](NC(=O)c1cccc(CN(C(=O)CC(=O)O)c2ccc(/C=C3\SC(=S)NC3=O)cc2)c1)C(=O)O`, the IC50 [1] is reported as 3 µM, the MIC (Enterococcus faecalis) is reported as 128 mg/L (≈ 219 µM) and the Activity (Escherichia coli [3]) is reported as “inactive”. The Activity (Pseudomonas aeruginosa) was “inactive”.

With `N=C1NC(=O)/C(=C/c2ccc(NCc3cccc(C(=O)N[C@H](CCC(=O)O)C(=O)O)c3)cc2)S1` the Activity (Escherichia coli [2]) was 85%.

With `COC(=O)CC[C@@H](NC(=O)c1cccc(CN(C(=O)CC(=O)OC)c2ccc(/C=C3\SC(=S)NC3=O)cc2)c1)C(=O)OC` the Activity (Staphylococcus aureus) was “inactive”, the Activity (Enterococcus faecalis) was “inactive” and the Activity (Escherichia coli [3]) was “inactive”. For the same molecule, the Activity (Pseudomonas aeruginosa) was “inactive”.

`O=C(O)CC[C@@H](NC(=O)c1cc(CNc2ccc(/C=C3\SC(=S)NC3=O)cc2)ccc1O)C(=O)O` gave an IC50 [1] of 124 µM.

Molecule `O=C(O)CC[C@@H](NC(=O)c1cccc(CNc2cccc(OCC(=O)O)c2)c1)C(=O)O` has an Activity (Escherichia coli [2]) of 89%.

For `COC(=O)CCC(=O)N(Cc1cccc(C(=O)N[C@H](CCC(=O)OC)C(=O)OC)c1)c1ccc(/C=C2\SC(=S)NC2=O)cc1`, the Activity (Staphylococcus aureus) was “inactive”, the Activity (Enterococcus faecalis) was “inactive” and the Activity (Escherichia coli [3]) was “inactive”. For the same molecule, the Activity (Pseudomonas aeruginosa) was “inactive”.
